The list is not random: actives were taken first. Their share in the collection is about 5.8%.
KDM4C inh: KDM4C (human) demethylase inhibition; AID 720574; GST-KDM4C 2-372, H3K9me3 peptide, LANCE TR-FRET; inhibition, % at 12.5 µM; hit rate 0.15% among 96,000; Q9H3R0;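 active means mean replicate inhibition above about 25%, with at least 55% of replicates also reaching it, limit read from the data, passing the limit was not always enough; inconclusive means only one of those two conditions met; inactive means neither condition met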
Target sequence (Q9H3R0 2-372 limits assumed): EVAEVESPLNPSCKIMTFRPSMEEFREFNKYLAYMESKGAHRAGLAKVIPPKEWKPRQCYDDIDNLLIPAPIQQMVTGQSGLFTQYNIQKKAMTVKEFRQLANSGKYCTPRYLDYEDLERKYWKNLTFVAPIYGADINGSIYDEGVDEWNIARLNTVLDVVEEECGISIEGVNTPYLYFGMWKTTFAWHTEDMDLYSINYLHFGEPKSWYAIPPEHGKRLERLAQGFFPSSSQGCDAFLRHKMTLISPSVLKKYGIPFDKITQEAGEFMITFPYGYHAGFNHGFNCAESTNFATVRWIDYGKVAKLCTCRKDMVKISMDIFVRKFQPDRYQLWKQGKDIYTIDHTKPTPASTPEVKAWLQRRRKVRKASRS
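material = GST-tagged GASC-1 (JMJD2C) catalytic fragment, aa 2-372 | amount = enzyme final amount 10 nM | medium = HEPES buffer, pH 7.5, plus ascorbate | also added = H3K9me3 peptide substrate, Fe(II), 2-oxoglutarate | dosing = single dose | times = 30 min demethylation and 1 h detection at room temperature | detection = LANCE TR-FRET | read-out basis = Fall in 671/618 emission ratio as inhibition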
T cruzi growth-1: T. cruzi proliferation inhibition | T. cruzi beta-gal in NIH3T3, GalScreen luminescence, 90 h | AID 624255 | inhibition, % at 8.34 µM | hit rate 5.9% among 77,000;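 active means mean inhibition above about 93%, with at least 55% of replicates each passing it, limit read from the data, passing the limit was not always enough; inconclusive means only one of those two conditions holds; inactive means neither condition holds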
Pf Dd2 inh: blocks growth of Plasmodium falciparum Dd2 parasites | AID 1159554 | P. falciparum Dd2 growth, SYBR Green, 72 h; stronger effect = lower value | hit rate 2.3% among 94,000 | activity change, % at 10 µM; in the data active means activity change below about -80%; inconclusive means no clear call, values can overlap the other calls
IDH1 mut inh: IDH1 R132H (human) inhibition; O75874; IDH1 R132H reductase, diaphorase/resazurin fluorescence, 60 min; inhibition, % at 10 µM; hit rate 0.18% among 70,000; AID 624101; in the data active means inhibition above about 34%; inconclusive means no clear call, values can overlap the other calls; inactive means below about 11%;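 further: 0% = DMSO and 100% = no enzyme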
T cruzi growth-2: Trypanosoma cruzi proliferation inhibition; shares compounds with T cruzi growth-1; T. cruzi beta-gal in NIH3T3, GalScreen luminescence, 90 h; inhibition, % at 8.35 µM; hit rate 72% among 5,600; AID 651739;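 active means mean replicate inhibition above about 95% and at least 55% of replicates individually reaching it, limit read from the data; inconclusive means only one of the two criteria is met; inactive means neither criterion is met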
T cruzi growth-3: blocks T. cruzi growth in NIH3T3 host cells. shares compounds with T cruzi growth-1. inhibition, % at 2.09 µM. hit rate 21% among 5,600. T. cruzi beta-gal in NIH3T3, GalScreen luminescence, 90 h;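 active means mean inhibition above about 95%, with at least 55% of replicates also reaching it, limit read from the data; inconclusive means meets just one of the two conditions; inactive means meets neither condition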;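 further: plate controls were neutral control median for no effect and positive control median for full effect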
3T3 cytotox: kills mouse NIH/3T3 fibroblasts; shares compounds with T cruzi growth-1; NIH/3T3 viability, CellTiter-Glo ATP luminescence, 90 h; cytotoxicity (signal decrease), % at 8.35 µM; hit rate 14% among 5,600; AID 651742;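 active means mean signal decrease across replicates above about 35% based on untreated-well scatter, with enough replicates individually passing, limit read from the data; inconclusive means no rule stated though some were filed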;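 further: 0% = median of neutral control wells and 100% = median of positive control wells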
3T3 cytotox 2: cytotoxicity in mouse NIH/3T3 fibroblasts; NIH/3T3 viability, CellTiter-Glo ATP luminescence, 90 h; inhibition, % at 24.9 µM; hit rate 56% among 5,600; shares compounds with T cruzi growth-1; AID 651744;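 active means mean loss of cell viability signal at or above a set limit, and enough replicates individually reaching it; inconclusive means meets only the mean limit or only the replicate share; inactive means meets neither condition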;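 further: 0% = median of neutral control wells and 100% = median of positive control wells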
Numbers without * were called inactive; ? = inconclusive; / = no result given.

SMILES	KDM4C inh	T cruzi growth-1	Pf Dd2 inh	IDH1 mut inh	T cruzi growth-2	T cruzi growth-3	3T3 cytotox	3T3 cytotox 2
CS(=O)(=O)N(CC(=O)Nc1cccc(Br)c1)c1cc(Cl)c(Cl)cc1Cl	/	/	/	0	/	/	/	/
Cn1c(SCC(=O)Nc2sc3c(c2C#N)CCCC3)nnc1-c1ccc(Cl)cc1Cl	/	/	/	0	/	/	/	/
CC(C)NC(=O)N(C)C[C@H]1Oc2c(NC(=O)C3CC3)cccc2C(=O)N([C@H](C)CO)C[C@H]1C	-1	97*	-1	1	59	-10	-3	-21
CC(C)CC#Cc1ccc2c(c1)O[C@@H](CN(C)Cc1ccncc1)[C@@H](C)CN([C@@H](C)CO)S2(=O)=O	6	122*	-68	2	109*	93	8	109*
CC(C)CC#Cc1ccc2c(c1)O[C@H](CN(C)Cc1ccc3c(c1)OCO3)[C@H](C)CN([C@H](C)CO)S2(=O)=O	/	89	-33	0	/	/	/	/
COc1cccc(S(=O)(=O)N(C)C[C@@H]2Oc3ncc(C#Cc4ccc(F)cc4)cc3C(=O)N([C@H](C)CO)C[C@@H]2C)c1	-6	108*	-54	-4	103*	63	22	12
O=C(C1CCC1)N1CCCCN2[C@H](CO)[C@@H](c3ccc(C#CC4CCCC4)cc3)[C@H]2C1	/	?	-52	/	87	39	12	104*
C[C@H](CO)N1C[C@H](C)[C@@H](CN(C)CC2CCCCC2)Oc2ccc(NC(=O)CCC(F)(F)F)cc2C1=O	/	?	12	/	46	-21	-7	7
O=C(C[C@H]1CC[C@H]2[C@@H](COC[C@H](O)CN2Cc2cc(F)ccc2F)O1)N[C@H]1CCN(Cc2ccccc2)C1	0	124*	-75	/	106*	72	-20	-1
Cc1ccc(S(=O)(=O)Nc2ccc3c(c2)C(=O)N([C@H](C)CO)C[C@@H](C)[C@H](CN(C)C(=O)Cc2ccccc2)OCCCC[C@@H](C)O3)cc1	0	97*	-32	-4	108*	63	1	-15
CCN(CC(=O)O)S(=O)(=O)c1ccc(OC)cc1	/	/	/	0	/	/	/	/
C[C@@H]1CN([C@@H](C)CO)C(=O)c2cc(NC(=O)Nc3ccccc3)ccc2O[C@@H](C)CCCCO[C@@H]1CN(C)CC1CCCCC1	-1	?	-74	0	101*	39	3	104*
COc1cc(CN2C[C@@H]3N[C@H](C2)C3c2ccc(-c3cncnc3)cc2)cc(OC)c1 (stereo partly drawn)	1	/	-12	/	/	/	/	/
CN(C)C(=O)c1cccc(-c2ccc3c(c2)[C@H]2[C@H](CCN2C(=O)C2CC2)[C@@H](CO)N3)c1	6	112*	-94*	/	93	48	-8	-7
COc1ccccc1N(CC(=O)Nc1c(C)cc(C)cc1C)S(C)(=O)=O	/	/	/	1	/	/	/	/
Cc1ccc(S(=O)(=O)N2C(=O)CCC2C(=O)Nc2ccc(I)cc2)cc1 (stereo not drawn)	/	/	/	2	/	/	/	/
C[C@@H]1CN([C@H](C)CO)C(=O)Cc2cc(NC(=O)Nc3ccccc3)ccc2O[C@@H]1CN(C)Cc1ccc(Cl)c(Cl)c1	-1	102*	-9	/	108*	41	6	104*
Cc1ccccc1S(=O)(=O)N1CCCCN2[C@@H](CO)[C@H](c3ccc(C#CCN(C)C)cc3)[C@@H]2C1	2	67	-49	/	/	/	/	/
C[C@H](CO)N1C[C@H](C)[C@@H](CN(C)Cc2ccc(C(F)(F)F)cc2)OCCCC[C@H](C)Oc2ccc(NC(=O)CCCN(C)C)cc2C1=O	2	2	-77	/	/	/	/	/
COc1ccc(NC(=O)Nc2ccc3c(c2)C(=O)N([C@@H](C)CO)C[C@H](C)[C@H](CN(C)Cc2ccc(C(F)(F)F)cc2)OCCCC[C@@H](C)O3)cc1	3	96*	-30	0	105*	102*	16	6
C/C=C/c1ccc2c(c1)O[C@H](CN(C)C(=O)Nc1cc(F)ccc1F)[C@@H](C)CN([C@@H](C)CO)S2(=O)=O	0	100*	-45	-3	101*	33	0	25
CO[C@H](CN(C)C(=O)Nc1ccc(Cl)cc1)[C@H](C)CN(Cc1ccccc1Cl)[C@H](C)CO	3	109*	-51	0	109*	63	?	60*
COC(=O)c1ccccc1NC(=O)C1CCCN(S(=O)(=O)c2ccc(Br)cc2)C1 (stereo not drawn)	/	/	/	0	/	/	/	/
O=C(c1ccccc1)c1ccc2nc(-c3cccc(NC(=O)C4CCCO4)c3)[nH]c2c1 (stereo not drawn)	/	/	/	0	/	/	/	/
C[C@@H]1CN([C@H](C)CO)S(=O)(=O)c2ccc(-c3cccc(C#N)c3)cc2O[C@@H]1CN(C)C(=O)c1ccc(F)cc1	2	101*	-14	1	102*	83	?	88*
SMILES	KDM4C inh	T cruzi growth-1	Pf Dd2 inh	IDH1 mut inh	T cruzi growth-2	T cruzi growth-3	3T3 cytotox	3T3 cytotox 2
CCc1cccc(C)c1NC(=O)CSc1nnc(-c2ccc(C)cc2)n1C	/	/	/	0	/	/	/	/
C[C@H]1CCCCO[C@@H](CN(C)C(=O)Nc2cccc3ccccc23)[C@@H](C)CN([C@@H](C)CO)C(=O)c2cc(NC(=O)Cc3ccccc3)ccc2O1	0	102*	-92*	3	115*	63	8	9
CC(C)C#Cc1ccc([C@H]2[C@@H](CO)N3CCCCN(C(=O)c4ccc5c(c4)OCO5)C[C@@H]23)cc1	-2	99*	-1	/	110*	106*	68*	50*
C/C=C/c1ccc([C@@H]2[C@@H](CO)N[C@@H]2CN(CC)C(=O)c2ccccn2)cc1	-2	100*	-18	/	28	3	-12	11
CNC[C@@H]1Oc2cc(C#CCC3CCCC3)ccc2S(=O)(=O)N([C@@H](C)CO)C[C@H]1C	1	?	-61	0	101*	60	?	105*
Cc1cccc(-c2ccc([C@@H]3[C@@H](CO)N4CCCCN(Cc5ccncc5)C[C@@H]34)cc2)c1	3	71	4	/	/	/	/	/
Cc1ccc(S(=O)(=O)Nc2ccc3c(c2)C(=O)N([C@@H](C)CO)C[C@@H](C)[C@H](CN(C)C(=O)Nc2cccc4ccccc24)OCCCC[C@@H](C)O3)cc1	-2	103*	-26	3	109*	87	-9	-1
CC(C)(C)OC(=O)NC1(/C=N/NC(=O)CCCCCC(=O)O)CCCC1	/	/	/	-1	/	/	/	/
Cc1noc(C)c1S(=O)(=O)N(C)C[C@@H]1OCCCC[C@@H](C)Oc2ccc(NS(=O)(=O)c3ccc(Cl)cc3)cc2C(=O)N([C@H](C)CO)C[C@H]1C	-3	103*	-57	1	105*	71	19	1
O=C(NCC1CC1)[C@@H]1[C@@H](CO)[C@@H]2Cn3c(ccc(-c4cccnc4)c3=O)[C@@H]2N1C(=O)NC1CCCC1	3	?	2	/	-1	32	-6	15
O=C(NC1CCCC1)N1CCCCN2[C@H](CO)[C@@H](c3ccc(/C=C/c4ccccc4)cc3)[C@H]2C1	-4	57	-29	/	/	/	/	/
